Data reported in ChEMBL document CHEMBL3734650, “Synthesis and activity of novel 16-dehydropregnenolone acetate derivatives as inhibitors of type 1 5α-reductase and on cancer cell line SK-LU-1” (Bioorg Med Chem, 2015).
Calls of active or inactive are those of the source. The calls are words filed in the database; no cut-off is given here.

Key:
Androgen receptor = biological target: T1, Androgen receptor (Rattus norvegicus, UniProt P15207); assay: Displacement of [3H}-MIB from rat prostate cytosol androgen receptor assessed as relative binding affinity
T1 sequence (P15207 whole entry): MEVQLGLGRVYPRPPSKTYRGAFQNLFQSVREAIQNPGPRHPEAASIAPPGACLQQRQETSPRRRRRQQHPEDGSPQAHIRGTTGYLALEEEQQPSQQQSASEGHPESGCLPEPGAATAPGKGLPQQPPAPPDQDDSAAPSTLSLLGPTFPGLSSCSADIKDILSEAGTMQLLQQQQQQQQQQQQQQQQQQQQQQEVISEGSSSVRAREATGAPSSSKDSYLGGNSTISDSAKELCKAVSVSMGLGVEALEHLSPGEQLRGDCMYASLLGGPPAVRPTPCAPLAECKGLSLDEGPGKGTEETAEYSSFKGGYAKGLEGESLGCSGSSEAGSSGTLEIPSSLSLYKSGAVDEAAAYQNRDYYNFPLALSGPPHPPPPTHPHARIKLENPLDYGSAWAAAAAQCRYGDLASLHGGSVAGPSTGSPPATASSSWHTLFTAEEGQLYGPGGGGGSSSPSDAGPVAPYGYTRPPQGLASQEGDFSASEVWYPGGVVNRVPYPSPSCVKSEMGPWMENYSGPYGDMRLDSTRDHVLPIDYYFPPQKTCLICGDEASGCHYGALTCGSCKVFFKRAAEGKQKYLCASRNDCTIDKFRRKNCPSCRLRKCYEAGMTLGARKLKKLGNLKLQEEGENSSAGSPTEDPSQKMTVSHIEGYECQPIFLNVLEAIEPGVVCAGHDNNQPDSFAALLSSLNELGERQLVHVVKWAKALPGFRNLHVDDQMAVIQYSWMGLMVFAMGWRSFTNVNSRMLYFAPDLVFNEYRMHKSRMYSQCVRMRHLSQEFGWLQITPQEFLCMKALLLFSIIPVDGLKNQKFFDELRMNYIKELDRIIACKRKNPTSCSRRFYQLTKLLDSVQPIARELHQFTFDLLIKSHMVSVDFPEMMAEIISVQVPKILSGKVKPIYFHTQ

Syrian golden hamster [1] = assay: Increase of diameter of pigmented spot of flank organs in gonadectomized golden hamster at 2 mg/kg, sc qd for 6 days co-administered with 1 mg/kg of testosterone (reference value: 2.03 +/- 0.63 millimeter); type: functional, Mesocricetus auratus
Syrian golden hamster [2] = assay: Increase of prostate weight in gonadectomized golden hamster at 2 mg/kg, sc qd for 6 days co-administered with 1 mg/kg of testosterone (reference value: 50.4 +/- 9.9 mg); type: functional, Mesocricetus auratus, Prostate gland
MCF7 = assay: Cytotoxicity against human MCF7 cells as growth inhibition at 50 uM; type: functional; conditions: for inhibition of growth at 50 µM: read-out: GI
In short: (§1)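 Growth inhibition calculated from absorbance as 100 − (sample absorbance / vehicle absorbance × 100).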

[3] = biological target: T2, 3-oxo-5-alpha-steroid 4-dehydrogenase 2 (Homo sapiens, UniProt P31213); assay: Inhibition of human prostate type 2 5alpha-reductase assessed as transformation of testosterone to dihydrotestosterone; type: tissue-based, Prostate gland
T2 sequence (P31213 whole entry): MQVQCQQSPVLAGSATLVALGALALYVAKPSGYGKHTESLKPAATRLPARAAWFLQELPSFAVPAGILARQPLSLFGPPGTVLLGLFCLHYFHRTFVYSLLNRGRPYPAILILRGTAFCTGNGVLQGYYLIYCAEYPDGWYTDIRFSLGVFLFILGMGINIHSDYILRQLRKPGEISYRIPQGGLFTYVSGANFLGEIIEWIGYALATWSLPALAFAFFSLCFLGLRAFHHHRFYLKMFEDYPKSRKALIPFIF
In short: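 Enzyme source: normal prostate from a person, homogenized in buffer A (20 mM sodium phosphate pH 6.5, 0.32 M sucrose, 0.1 mM DTT), pelleted at 1500 × g, resuspended at 5 mg protein/mL. Inhibitors at 1 × 10⁻¹⁰ to 10⁻⁴ M. Radiolabelled T→DHT conversion quantified by TLC lane radioactivity against total plate radioactivity. IC50 taken from inhibition curves.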

Syrian golden hamster [4] = assay: Increase of seminal vesicles weight in gonadectomized golden hamster at 2 mg/kg, sc qd for 6 days co-administered with 1 mg/kg of testosterone (reference value: 96.11 +/- 12.5 mg); type: functional, Mesocricetus auratus
[5] = biological target: T3, 3-oxo-5-alpha-steroid 4-dehydrogenase 1 (Rattus norvegicus, UniProt P24008); assay: Inhibition of rat liver type 1 5alpha-reductase assessed as transformation of testosterone to dihydrotestosterone
T3 sequence (P24008 whole entry): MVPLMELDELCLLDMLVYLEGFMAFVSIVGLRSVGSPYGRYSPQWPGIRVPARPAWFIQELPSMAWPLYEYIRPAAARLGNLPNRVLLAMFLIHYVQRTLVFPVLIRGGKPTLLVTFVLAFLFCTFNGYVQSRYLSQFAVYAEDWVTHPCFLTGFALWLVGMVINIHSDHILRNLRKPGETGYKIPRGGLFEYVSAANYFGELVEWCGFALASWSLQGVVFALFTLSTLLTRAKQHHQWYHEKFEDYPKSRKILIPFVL
In short: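 Enzyme source: liver microsomes from overnight-fasted adult rats (8-month, 500 g), prepared in buffer A (20 mM sodium phosphate pH 6.5, 0.32 M sucrose, 0.1 mM DTT) at 4 °C, resuspended at 20 mg protein/mL. Inhibitors at 1 × 10⁻¹⁰ to 10⁻⁴ M. Radiolabelled T→DHT conversion quantified from TLC-plate radioactivity. IC50 taken from inhibition curves.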

[6] = (§2) Cytotoxicity against human PC3 cells assessed as growth inhibition at 50 uM; type: functional; conditions: PC-3, read-out: GI; in short: as §1
[7] = (§3) Cytotoxicity against human SKLU1 cells as growth inhibition at 50 uM; type: functional; conditions: SK-LU-1, read-out: GI; in short: as §1
PC-3 = assay: as §2; type: functional; in short: as §1
SK-LU-1 = assay: as §3; type: functional; in short: as §1
Syrian golden hamster [8] = assay: Increase of seminal vesicles weight in gonadectomized golden hamster at 1 mg/kg, sc qd for 6 days co-administered with 1 mg/kg of testosterone (reference value: 96.11 +/- 12.5 mg); type: functional, Mesocricetus auratus
Syrian golden hamster [9] = assay: Increase of diameter of pigmented spot of flank organs in gonadectomized golden hamster at 1 mg/kg, sc qd for 6 days co-administered with 1 mg/kg of testosterone (reference value: 2.03 +/- 0.63 millimeter); type: functional, Mesocricetus auratus
Syrian golden hamster [10] = assay: Increase of prostate weight in gonadectomized golden hamster at 1 mg/kg, sc qd for 6 days co-administered with 1 mg/kg of testosterone (reference value: 50.4 +/- 9.9 mg); type: functional, Mesocricetus auratus, Prostate gland
Syrian golden hamster [11] = assay: Increase of prostate weight in gonadectomized golden hamster at 1 mg/kg, sc qd for 6 days (reference value: 50.4 +/- 9.9 mg); type: functional, Mesocricetus auratus, Prostate gland
Syrian golden hamster [12] = assay: Increase of seminal vesicles weight in gonadectomized golden hamster at 1 mg/kg, sc qd for 6 days (reference value: 96.11 +/- 12.5 mg); type: functional, Mesocricetus auratus
Syrian golden hamster [13] = assay: Increase of diameter of pigmented spot of flank organs in gonadectomized golden hamster at 1 mg/kg, sc qd for 6 days (reference value: 2.03 +/- 0.63 millimeter); type: functional, Mesocricetus auratus

| Structure (SMILES) | IC50 (Androgen receptor) | Activity (Syrian golden hamster [1]) | Activity (Syrian golden hamster [2]) | inhibition of growth at 50 µM (MCF7) | IC50 [3] | Activity (Syrian golden hamster [4]) | IC50 ([5]; read-out: IC50) | inhibition of growth at 50 µM [6] | inhibition of growth at 50 µM [7] | growth inhibition (GI) (MCF7) | IC50 ([3]; read-out: IC50) | IC50 [5] | growth inhibition (GI) (PC-3) | growth inhibition (GI) (SK-LU-1) | Activity (Syrian golden hamster [8]) | Activity (Syrian golden hamster [9]) | Activity (Syrian golden hamster [10]) | Activity (Syrian golden hamster [11]) | Activity (Syrian golden hamster [12]) | Activity (Syrian golden hamster [13]) |
| --- | --- | --- | --- | --- | --- | --- | --- | --- | --- | --- | --- | --- | --- | --- | --- | --- | --- | --- | --- | --- |
| CCCCCC(=O)O[C@H]1CC[C@@]2(C)C(=CC[C@@H]3[C@@H]2CC[C@]2(C)C(C(=O)Cn4cncn4)=CC[C@@H]32)C1 | Not Active | 2.8 mm | 86.9 mg | 14.4% | Not Active | 200 mg | 100 µM | 16.9% | 6.4% |  |  |  |  |  |  |  |  |  |  |  |
| C[C@]12CC[C@H](OC(=O)C3CC3)CC1=CC[C@@H]1[C@@H]2CC[C@]2(C)C(C(=O)Cn3cncn3)=CC[C@@H]12 | Not Active | 2.88 mm | 107.48 mg |  |  | 180.3 mg |  |  |  | inactive | 118 µM | Not Active | inactive | inactive |  |  |  |  |  |  |
| C[C@]12CC[C@H](OC(=O)C3CCCCCC3)CC1=CC[C@@H]1[C@@H]2CC[C@]2(C)C(C(=O)Cn3cncn3)=CC[C@@H]12 | Not Active | 4.45 mm | 78.2 mg |  |  | 203.98 mg |  |  |  | inactive |  | Not Active | inactive | inactive |  |  |  |  |  |  |
| CC(=O)O[C@H]1CC[C@@]2(C)C(=CC[C@@H]3[C@@H]2CC[C@]2(C)C(C(=O)Cn4cncn4)=CC[C@@H]32)C1 | Not Active | 2.9 mm | 87.65 mg | 59.4% |  | 216.075 mg |  | 56.2% | 74.8% |  | 100 µM | Not Active |  |  |  |  |  |  |  |  |
| CCC(=O)O[C@H]1CC[C@@]2(C)C(=CC[C@@H]3[C@@H]2CC[C@]2(C)C(C(=O)Cn4cncn4)=CC[C@@H]32)C1 | Not Active | 2.79 mm | 89.55 mg | 5.9% | Not Active | 157.08 mg | 0.088 µM |  | 8.8% |  |  |  | inactive |  |  |  |  |  |  |  |
| CCCCC(=O)O[C@H]1CC[C@@]2(C)C(=CC[C@@H]3[C@@H]2CC[C@]2(C)C(C(=O)Cn4cncn4)=CC[C@@H]32)C1 | Not Active | 3.71 mm | 82.3 mg | 38.5% | Not Active | 180.03 mg | 0.32 µM | 38.2% | 20.2% |  |  |  |  |  |  |  |  |  |  |  |
| C[C@]12CC[C@H](OC(=O)C3CCCCC3)CC1=CC[C@@H]1[C@@H]2CC[C@]2(C)C(C(=O)Cn3cncn3)=CC[C@@H]12 | Not Active | 3 mm | 88 mg |  | Not Active | 150 mg |  |  |  | inactive |  | Not Active | inactive | inactive |  |  |  |  |  |  |
| C[C@]12CC[C@H](OC(=O)C3CCCC3)CC1=CC[C@@H]1[C@@H]2CC[C@]2(C)C(C(=O)Cn3cncn3)=CC[C@@H]12 | Not Active | 2.8 mm | 97 mg |  | Not Active | 120 mg |  |  |  | inactive |  | Not Active | inactive | inactive |  |  |  |  |  |  |
| CCCC(=O)O[C@H]1CC[C@@]2(C)C(=CC[C@@H]3[C@@H]2CC[C@]2(C)C(C(=O)Cn4cncn4)=CC[C@@H]32)C1 | Not Active | 2.71 mm | 81.3 mg | 25.6% | Not Active | 138.9 mg |  | 9.2% | 15.6% |  |  | Not Active |  |  |  |  |  |  |  |  |
| C[C@]12CC[C@H](O)CC1=CC[C@@H]1[C@@H]2CC[C@]2(C)C(C(=O)Cn3cncn3)=CC[C@@H]12 | Not Active | 3.05 mm | 89 mg | 62.1% | Not Active | 163.33 mg |  | 61.3% | 88.9% |  |  | Not Active |  |  |  |  |  |  |  |  |
| CC(C)(C)NC(=O)[C@H]1CC[C@H]2[C@@H]3CC[C@H]4NC(=O)C=C[C@]4(C)[C@H]3CC[C@]12C [FINASTERIDE] |  |  |  |  |  |  |  |  |  | inactive |  |  | inactive | inactive | 161.4 mg | 3.57 mm | 69.6 mg |  |  |  |
| CC(=O)N1CCN(c2ccc(OCC3COC(Cn4ccnc4)(c4ccc(Cl)cc4Cl)O3)cc2)CC1 (stereo not given) [KETOCONAZOLE] |  |  |  | 95.2% |  |  |  | 88.5% | 73.4% |  |  |  |  |  |  |  |  |  |  |  |
| C[C@]12CC[C@H]3[C@@H](CCC4=CC(=O)CC[C@@]43C)[C@@H]1CC[C@@H]2O [TESTOSTERONE] |  |  |  |  |  |  |  |  |  |  |  |  |  |  |  |  |  | 98 mg | 200.6 mg | 5.65 mm |
| C[C@]12CC[C@H](OC(=O)C3CCC3)CC1=CC[C@@H]1[C@@H]2CC[C@]2(C)C(C(=O)Cn3cncn3)=CC[C@@H]12 | Not Active | 2.14 mm | 100 mg |  | Not Active | 130 mg |  |  |  | inactive |  | Not Active | inactive | inactive |  |  |  |  |  |  |
